Results from ChEMBL document CHEMBL2385079, “Design, synthesis and pharmacological characterization of analogs of 2-aminoethyl diphenylborinate (2-APB), a known store-operated calcium channel blocker, for inhibition of TRPV6-mediated calcium transport” (Bioorg Med Chem, 2013).
The source made the active and inactive calls. No cut-off for these calls is given here.

Experiments:
[1] = target: T1, Transient receptor potential cation channel subfamily V member 6 (Homo sapiens, UniProt Q9H1D0); test: Inhibition of human TRPV6 transfected in HEK293 cells assessed as inhibition of Ca2+ influx after 5 mins by FLIPR assay; type: cell-based
T1 sequence (Q9H1D0 whole entry): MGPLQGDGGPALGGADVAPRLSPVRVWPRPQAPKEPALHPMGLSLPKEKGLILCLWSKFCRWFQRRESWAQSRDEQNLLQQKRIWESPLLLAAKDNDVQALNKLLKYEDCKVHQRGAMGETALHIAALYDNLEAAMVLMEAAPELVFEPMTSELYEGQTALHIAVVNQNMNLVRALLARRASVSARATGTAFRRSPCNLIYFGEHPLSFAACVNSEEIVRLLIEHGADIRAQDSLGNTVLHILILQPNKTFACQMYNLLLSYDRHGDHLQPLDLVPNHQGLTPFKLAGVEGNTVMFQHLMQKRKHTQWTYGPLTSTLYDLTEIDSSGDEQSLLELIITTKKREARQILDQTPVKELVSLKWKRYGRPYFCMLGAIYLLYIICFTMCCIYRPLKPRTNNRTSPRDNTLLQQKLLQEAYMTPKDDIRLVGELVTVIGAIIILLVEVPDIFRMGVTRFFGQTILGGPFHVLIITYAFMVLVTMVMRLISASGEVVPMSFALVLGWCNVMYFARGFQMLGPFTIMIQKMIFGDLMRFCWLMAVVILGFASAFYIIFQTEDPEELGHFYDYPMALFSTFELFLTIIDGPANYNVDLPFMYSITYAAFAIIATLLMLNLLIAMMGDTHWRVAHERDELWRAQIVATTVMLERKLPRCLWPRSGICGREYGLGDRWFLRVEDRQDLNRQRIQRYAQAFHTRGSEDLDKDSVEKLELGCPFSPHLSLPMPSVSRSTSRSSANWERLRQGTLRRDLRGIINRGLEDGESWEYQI
Method in brief: (§1)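 HEK293 clone stably expressing RFP-tagged hTRPV6, made by Lipofectamine transfection, G418 selection and picking of red-fluorescent single-cell colonies. Cells plated at 40,000/well and used after 36 h, then loaded 1 h at 37 °C with Calcium-5 in nominally Ca2+-free Krebs buffer. After a 50 s baseline, compound is given for 5 min. Then 2 mM CaCl2 or 50 µM CdCl2 is added, and the initial rate of fluorescence increase is read by FLIPR Tetra. IC50 is the average of six independent experiments.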

[2] = target: T1, Transient receptor potential cation channel subfamily V member 6; test: Inhibition of human TRPV6 transfected in HEK293 cells assessed as inhibition of Cd2+ influx after 5 mins by FLIPR assay; type: cell-based; method in brief: as §1
ORAI 1/2/3 [3] = target: T2, ORAI 1/2/3 (Homo sapiens, UniProt Q96D31+Q96SN7+Q9BRQ5); test: Inhibition of ORAl1/2/3 in HEK293 cells assessed as inhibition of Ca2+ influx up to 500 uM after 10 mins by FLIPR assay in presence of thapsigargin; type: cell-based
Method in brief: (§2)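 Untransfected HEK293 cells plated at 40,000 cells/well, used after 36 h and loaded 1 h at 37 °C with Calcium-5 dye in nominally Ca2+-free modified Krebs buffer (117 mM NaCl, 4.8 mM KCl, 1 mM MgCl2, 10 mM HEPES). After a 50 s baseline, compound is added together with 1 µM thapsigargin for 10 min. Ca2+ or Cd2+ is then added, and the rate of fluorescence rise is read by FLIPR Tetra (ex 470–495, em 515–575 nm). IC50 is the mean of six experiments.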

ORAI 1/2/3 [4] = target: T2, ORAI 1/2/3; test: Inhibition of ORAl1/2/3 in HEK293 cells assessed as inhibition of Cd2+ influx up to 500 uM after 10 mins by FLIPR assay in presence of thapsigargin; type: cell-based; method in brief: as §2
[5] = target: T3, Transient receptor potential cation channel subfamily V member 6 (Homo sapiens) (UniProt Q9H1D0); test: Inhibition of human TRPV6 transfected in HEK293 cells assessed as inhibition of Ca2+ influx up to 500 uM after 5 mins by FLIPR assay; type: cell-based; method in brief: as §1
T3 sequence (whole entry): T1 sequence (Q9H1D0 whole entry)

[6] = target: T3, Transient receptor potential cation channel subfamily V member 6 (Homo sapiens); test: Inhibition of human TRPV6 transfected in HEK293 cells assessed as inhibition of Cd2+ influx up to 500 uM after 5 mins by FLIPR assay; type: cell-based; method in brief: as §1
ORAI 1/2/3 [7] = target: T2, ORAI 1/2/3; test: Inhibition of ORAl1/2/3 in HEK293 cells assessed as inhibition of Ca2+ influx after 10 mins by FLIPR assay in presence of thapsigargin; type: cell-based; method in brief: as §2
ORAI 1/2/3 [8] = target: T2, ORAI 1/2/3; test: Inhibition of ORAl1/2/3 in HEK293 cells assessed as inhibition of Cd2+ influx after 10 mins by FLIPR assay in presence of thapsigargin; type: cell-based; method in brief: as §2
[9] = target: T3, Transient receptor potential cation channel subfamily V member 6 (Homo sapiens); test: Ratio of 2-APB IC50 to compound IC50 for human TRPV6
[10] = Stability of the compound in CHCl3 by NMR analysis; type: physicochemical
HEK293 = test: Selectivity ratio of IC50 for ORAl1/2/3 in HEK293 cells to IC50 for human TRPV6 transfected in HEK293 cells; type: cell-based
[11] = target: T1, Transient receptor potential cation channel subfamily V member 6; test: Inhibition of human TRPV6 transfected in HEK293 cells; type: cell-based; method in brief: as §1

SMILES	IC50 [1]	IC50 [2]	IC50 (ORAI 1/2/3 [7])	IC50 (ORAI 1/2/3 [8])	further results
OB(c1ccccc1)c1ccc(C(F)(F)F)cc1	11.3 µM	12.5 µM			
c1ccc(OB(Oc2ccccc2)Oc2ccccc2)cc1					inhibition (ORAI 1/2/3 [3]): inactive; inhibition (ORAI 1/2/3 [4]): inactive; inhibition [5]: inactive; inhibition [6]: inactive
Cc1ccc([B-]2(c3ccc(C)cc3)[NH2+]CCO2)cc1	14.4 µM	17.1 µM	1.6 µM	7.4 µM	
Fc1ccc([B-]2(c3ccc(F)cc3)[NH2+]CCO2)cc1	17 µM	14.2 µM	9 µM	5.9 µM	
OB(O)c1ccccc1					inhibition (ORAI 1/2/3 [3]): inactive; inhibition (ORAI 1/2/3 [4]): inactive; inhibition [5]: inactive; inhibition [6]: inactive
CCCCc1ccc([B-]2(c3ccccc3)[NH2+]CCO2)cc1 (stereo unspecified)	14.3 µM	12.1 µM	3.5 µM	2.4 µM	
Brc1ccc([B-]2(c3ccccc3)[NH2+]CCO2)cc1 (stereo unspecified)	13.2 µM	9.8 µM	3.4 µM	4.9 µM	
Ic1ccc([B-]2(c3ccccc3)[NH2+]CCO2)cc1 (stereo unspecified)	5.4 µM	5.2 µM	2.8 µM	7.2 µM	Ratio IC50 [9]: 4
COc1ccccc1B(O)c1ccccc1OC	> 500 µM	> 500 µM	13.2 µM	11.8 µM	
COc1ccc([B-]2(c3ccc(OC)cc3)[NH2+]CCO2)cc1	> 100 µM	89.8 µM	12.4 µM	25.8 µM	
c1ccc([B-]2(c3ccccc3)[NH2+]CCS2)cc1	127 µM	93.5 µM	51.8 µM	44.6 µM	
OB(c1ccccc1)c1ccccc1 [DIPHENYL BORINIC ACID]	19.1 µM	31.5 µM	9.8 µM	8.7 µM	
OB(c1ccc(F)cc1)c1ccc(F)cc1	37.1 µM	61.6 µM	26.6 µM	17.1 µM	
c1ccc(B(OB(c2ccccc2)c2ccccc2)c2ccccc2)cc1	19.2 µM	17.7 µM	11.4 µM	13.4 µM	
O=C1O[B-](c2ccccc2)(c2ccccc2)[NH2+][C@H]1Cc1c[nH]c2ccccc12			6.9 µM	14.7 µM	inhibition [5]: inactive; inhibition [6]: inactive
CB(O)O [METHANE BORONIC ACID]			> 500 µM	> 500 µM	inhibition [5]: inactive; inhibition [6]: inactive
OB(c1ccccc1)c1ccc(Cl)cc1	9.7 µM	12 µM	21.8 µM	6.4 µM	
O=C1C[NH2+][B-](c2ccccc2)(c2ccccc2)O1	12.9 µM	30.6 µM	38.6 µM	11 µM	Stability [10]: Stable
Cc1ccccc1[B-]1(c2ccccc2)[NH2+]CCO1 (stereo unspecified)	31.1 µM	67.9 µM	10 µM	9.9 µM	
Cc1ccc([B-]2(c3ccccc3)[NH2+]CCO2)cc1 (stereo unspecified)	18.9 µM	12.9 µM	8.6 µM	2.7 µM	
Cc1ccc([B-]2(c3ccccc3)[NH2+]CCO2)s1 (stereo unspecified)	12.3 µM	10 µM	30.9 µM	25.2 µM	Ratio IC50 (HEK293): 2.5

SMILES	IC50 [1]	IC50 [2]	IC50 (ORAI 1/2/3 [7])	IC50 (ORAI 1/2/3 [8])	further results
C[N+]1(C)CCO[B-]1(c1ccccc1)c1ccccc1	63.6 µM	19.8 µM	8.9 µM	5.1 µM	
c1ccc([B-]2(c3ccccc3)OCC[N+]23CCNCC3)cc1	15 µM	24.3 µM	6 µM	2.2 µM	
c1ccc([B-]2(c3ccccc3)OCc3cccc[n+]32)cc1	34.9 µM	41.5 µM	10.7 µM	10.2 µM	
c1ccc([B-]2(c3cccnc3)[NH2+]CCO2)cc1 (stereo unspecified)					inhibition (ORAI 1/2/3 [3]): inactive; inhibition (ORAI 1/2/3 [4]): inactive; inhibition [5]: inactive; inhibition [6]: inactive
c1ccc([B-]2(c3ccccc3)Oc3cccc4ccc[n+]2c34)cc1					inhibition (ORAI 1/2/3 [3]): inactive; inhibition (ORAI 1/2/3 [4]): inactive; inhibition [5]: inactive; inhibition [6]: inactive
c1ccc([B-]2(c3ccccc3)OC[C@@H]3CCC[NH+]32)cc1 (stereo partly specified)	18.8 µM	28 µM	8.9 µM	10.2 µM	
O=C1O[B-](c2ccccc2)(c2ccccc2)[NH2+][C@H]1CO	36.6 µM	20.2 µM	40.5 µM	9.8 µM	Stability [10]: Stable
c1ccc([B-]2(c3ccccc3)[NH2+]CCCO2)cc1	16.2 µM	28.1 µM	7.9 µM	8.2 µM	
NCCOC(c1ccccc1)c1ccccc1	159 µM	> 500 µM	106 µM	184.2 µM	
OB(c1ccc(C(F)(F)F)cc1)c1ccc(C(F)(F)F)cc1	10.8 µM	11.2 µM	7.6 µM	9.5 µM	
Fc1ccc([B-]2(c3ccccc3)[NH2+]CCO2)cc1 (stereo unspecified)	18.8 µM	33.6 µM	9.3 µM	9.8 µM	
c1ccc(-c2ccc([B-]3(c4ccccc4)[NH2+]CCO3)cc2)cc1 (stereo unspecified)	72.3 µM	51.3 µM	13.4 µM	7.7 µM	
CN(C)CCOC(c1ccccc1)c1ccccc1 [DIPHENHYDRAMINE]			> 500 µM	> 500 µM	inhibition [5]: inactive; inhibition [6]: inactive
COc1ccccc1[B-]1(c2ccccc2OC)[NH2+]CCO1	> 500 µM	412 µM	11.6 µM	10.5 µM	
FC(F)(F)c1ccc([B-]2(c3ccc(C(F)(F)F)cc3)[NH2+]CCO2)cc1	16.3 µM	13.7 µM	2.1 µM	3.2 µM	
Cc1ccc(B(O)c2ccc(C)cc2)cc1	18.6 µM	29 µM	23 µM	25.9 µM	
OC(c1ccccc1)c1ccccc1 [DIPHENYLMETHANOL]			> 500 µM	> 500 µM	inhibition [5]: inactive; inhibition [6]: inactive
OB1c2ccccc2CCc2ccccc21	> 500 µM	> 500 µM	33.3 µM	36.4 µM	
c1ccc([B-]2(c3ccccc3)[NH2+]CCO2)cc1	20.7 µM	24.5 µM	22.9 µM	11.9 µM	IC50 [11]: 22 µM
c1ccc([B-]2(c3ccccc3)OC[C@H]3CCC[NH+]32)cc1 (stereo partly specified)	18.5 µM	30.6 µM	8 µM	10.1 µM	
OB(O)O					inhibition (ORAI 1/2/3 [3]): inactive; inhibition (ORAI 1/2/3 [4]): inactive; inhibition [5]: inactive; inhibition [6]: inactive
